Reference: PubChem BioAssay AID1385 (PCMD, 2008)
The whole screen tested about 200,000 compounds, of which about 170 (0.085%) were called active.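 Rule for the calls: active = inhibition above 40% at the single screening dose; inactive = the rest.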 This excerpt belongs to a sample that is enriched for actives.

Biological target: DNA repair protein RAD51 homolog 1 (Homo sapiens) (UniProt Q06609)
Test: human RAD51 strand exchange inhibitors, primary screen, biochemical, fluorescence (AID 1385);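 note: 0% = DMSO control wells and 100% = blanks with heterologous ssDNA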
Details: hRad51 DNA strand exchange, fluorescence dequenching; at 10 µM; hits give high values
Summary of the method: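 Material: human Rad51–ssDNA filaments; Probe or stimulus: labelled 47-mer dsDNA for strand exchange; Doses: single 10 µM dose; Incubation: 37 °C 15-min filament assembly, 30-min compound preincubation, 15-min exchange; Technique: FRET fluorescence dequenching, excitation 485 nm, emission 520 nm; Measure: Fluorescence-based percent inhibition, control- and blank-normalised; Benchmarks: plate control and blank wells.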

Sequence of DNA repair protein RAD51 homolog 1 (Homo sapiens) (Q06609 whole entry, looked up): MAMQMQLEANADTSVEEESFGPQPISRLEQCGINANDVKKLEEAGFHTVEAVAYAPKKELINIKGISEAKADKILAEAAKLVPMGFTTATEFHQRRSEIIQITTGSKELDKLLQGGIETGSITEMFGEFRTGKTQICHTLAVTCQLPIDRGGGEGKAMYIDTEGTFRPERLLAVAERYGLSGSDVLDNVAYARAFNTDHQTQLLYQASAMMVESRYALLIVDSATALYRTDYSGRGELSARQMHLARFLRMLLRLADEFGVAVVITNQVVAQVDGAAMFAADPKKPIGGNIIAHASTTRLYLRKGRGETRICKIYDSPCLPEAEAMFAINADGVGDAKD

| Compound | inhibition |
| --- | --- |
| O=C(NCCN1CCOCC1)c1ccc2c(c1)N(Cc1ccc(Cl)cc1)CCS2 | 22.5% (inactive) |
| Nc1scc[n+]1Cc1cccc2cccnc12 | 9.86% (inactive) |
| Cc1ccc(NC(=O)C/C(N)=N/O)cc1Cl | -4.43% (inactive) |
| C=CCN1CC(C)/C(=N\O)CC1C (stereo not given) | -1.92% (inactive) |
| CCCOc1ccc(Cl)cc1Nc1nc(NCCO)nc(N2CCCC2)n1 | 6.75% (inactive) |
| CC(O)c1nc2c(c(=O)n(C)c(=O)n2C)n1C (stereo not given) | -23.8% (inactive) |
| CCCc1c(C(=O)Nc2ccc(F)cc2)cnn1-c1ccccc1 | -9.46% (inactive) |
| Cc1cc(Nc2ccc(N3CCOCC3)cc2)c2cccc(C)c2n1 | 15.5% (inactive) |
| CCCc1nc2c(c(=O)c3ccccc3n2C)c(=O)n1-c1cc(C)cc(C)c1 | 20% (inactive) |
| Cc1ccc(CNC(=O)c2ccc3c(c2)S(=O)(=O)c2ccccc2C3=O)cc1 | 3.71% (inactive) |
| CCC(CC)c1nnc(NS(=O)(=O)Cc2ccccc2)s1 | 84.4% (active) |
| NNC(=O)c1ccc(COCC(F)(F)C(F)F)cc1 | 1.4% (inactive) |
| N#Cc1c(NCCO)ccc([N+](=O)[O-])c1NCCO | 16.9% (inactive) |
| Cc1ccnc(NC(=O)c2ccc(NC(=O)c3ccco3)cc2)c1 | -5.85% (inactive) |
| Cc1ccc(C(=O)COc2cccc(NC(=O)c3ccco3)c2)cc1 | 89.3% (active) |
| O=[N+]([O-])c1ccc(N/N=C/c2ccccc2)cc1 | -5.09% (inactive) |
| COc1ccc(Cn2c(O)c(/C=C3/C=CC=N3)c(=O)[nH]c2=O)cc1 | -6.92% (inactive) |
| Cn1c(=O)c2c(-c3cccc(Br)c3)c(C#N)c(N)nc2n(C)c1=O | 4.26% (inactive) |
| COC(=O)[C@H](Cc1ccccc1)NC(=O)Nc1ccc(OC)cc1 | 7.38% (inactive) |
| O=C(C1=C(O)C(=O)N(CCOCCO)C1c1ccccn1)c1cccs1 (stereo not given) | 21.9% (inactive) |
| CSc1sc(C(=O)NNC(=O)c2ccc(Cl)cc2)c2c1C=CCC2 | -9.57% (inactive) |
| COc1ccccc1/C=C/C=N/NC(=O)CN1CCN(Cc2ccccc2)CC1 | -30.5% (inactive) |
| COc1ccc(NC(=O)C2=C(C)NC(=O)NC2c2ccccc2[N+](=O)[O-])cc1 (stereo not given) | 0.69% (inactive) |
| COc1ccc(NS(=O)(=O)c2ccc(N3CCOCC3)c(NC(=O)c3ccccc3Br)c2)cc1 | 17% (inactive) |

| Compound | inhibition |
| --- | --- |
| COCCn1c(SCC(=O)c2[nH]c(C)c(C(C)=O)c2C)nc2ccccc2c1=O | -4.09% (inactive) |
| Cc1cc(C)nc(Nc2n[nH]c(-c3ccccc3N)n2)n1 | 22.9% (inactive) |
| O=C(O)c1ccccc1C(=O)Nc1ccccc1[N+](=O)[O-] | 10.6% (inactive) |
| CCSC1=NCCN1S(=O)(=O)c1ccc(F)cc1 | -1.84% (inactive) |
| Cc1ccsc1/C=N/NC(=O)Cc1cc(=O)[nH][nH]1 | 16.7% (inactive) |
| OC(CNCc1ccc2c(c1)OCO2)COc1ccccc1 (stereo not given) | 1.14% (inactive) |
| O=C(Nc1ccccc1)C1CC(=O)n2c(nc3ccccc32)N1 (stereo not given) | 1.59% (inactive) |
| CN(C)S(=O)(=O)c1ccc(C(=O)NCC(C)(C)N2CCOCC2)cc1 | -11.7% (inactive) |
| COc1ccc(/C=N/n2nnnc2N)cc1OC | -13.6% (inactive) |
| O=C(CCl)Nc1cccc(CP(=O)(c2ccccc2)c2ccccc2)c1 | 3.48% (inactive) |
| O=C(Nc1cccc2c1N(C(=O)c1ccco1)CCC2)c1ccco1 | 15.4% (inactive) |
| CC1(C)CCSC(/C=C/c2ccccc2)=N1 | 10.2% (inactive) |
| CC12CN3CCN(CC(C3)/C1=N\NC(=O)c1ccccc1N)C2 | -2.47% (inactive) |
| CC(C)CC(=O)N/C(N)=N/c1nc2ccccc2s1 | 82.8% (active) |
| Cc1ccc(NC(=O)/C(=C/c2ccc([N+](=O)[O-])cc2)NC(=O)c2ccccc2)cc1 | -17.5% (inactive) |
| COc1ccc(/C(C)=N/N2CCOCC2)c(O)c1 | 16.1% (inactive) |
| Cc1ccc(-c2cc(C(=O)NN)n[nH]2)o1 | 8.49% (inactive) |
| C=CCSc1nnc(NC(=O)c2ccc(NC(C)=O)cc2)s1 | 4.61% (inactive) |
| Cc1cccc(N2CCN(Cc3nc(C4CC4)no3)CC2)n1 | -8.44% (inactive) |
| COc1ccc(CN2CC[C@H]3C=CC[C@@H](C(=O)N4CCOCC4)[C@H]3C2=O)cc1OC | -2.64% (inactive) |
| Clc1ccc(C[n+]2cc(-c3ccc(Cl)cc3)n3c2CCC3)cc1 | 16.8% (inactive) |
| CNC1(c2nnnn2-c2c(C)cccc2C)CCOC(C)(C)C1 (stereo not given) | 5.82% (inactive) |
| CC(=O)c1ccc(NC(=O)C2CC(=O)Nc3nc4ccccc4n32)cc1 (stereo not given) | -1.17% (inactive) |
| Cc1cc(C(=O)OCC(=O)Nc2nccs2)c2ccccc2n1 | -4.52% (inactive) |

| Compound | inhibition |
| --- | --- |
| Oc1c(Br)cc(/C=N/NC(=S)NCC2CCCO2)cc1Br (stereo not given) | -9.24% (inactive) |
| FC(F)(F)c1cccc(-c2nc(COc3ccc(Cl)cc3Cl)no2)c1 | 4.51% (inactive) |
| C/C(CC(=O)NC(C)c1ccccc1)=N\NC(N)=S (stereo not given) | 21.4% (inactive) |
| Cc1nc(-c2ccccc2)sc1-c1nnc(C2CC2)o1 | 13.8% (inactive) |
| CCOc1cc2c(Cl)ncnc2c(OCC)c1OCC | -5.3% (inactive) |
| CC(OC(=O)c1ccc(NS(=O)(=O)c2ccc3[nH]c(=O)[nH]c3c2)cc1)C(=O)Nc1cccc(Cl)c1Cl (stereo not given) | 1.25% (inactive) |
| COC(=O)c1ccc(C(NC(=O)OCc2ccccc2)/C(F)=C/[C@@H](C)C(=O)O)cc1 (stereo not given in full) | -2.27% (inactive) |
| Cc1cc(NC(=O)OC(C)C)ccc1-c1ccc(NC(=O)OC(C)C)cc1C | -19.8% (inactive) |
| COc1ccccc1-c1c(C#N)c(N)nc2c1CCC2 | -0.29% (inactive) |
| NCC(=O)c1cccc2ccc[n+]([O-])c12 | -0.26% (inactive) |
| Cc1c(CCC(=O)O)c(=O)oc2cc3occ(-c4ccccc4)c3cc12 | 3.32% (inactive) |
| COc1cc(OC)c(OC)cc1/C=N/Nc1ncnc2c1[nH]c1ccc(C)cc12 | -8.84% (inactive) |
| S=c1nc2ccccc2c2nc(-c3cccnc3)[nH]n12 | 1.9% (inactive) |
| Cc1cccn2c(CNCC(C)Oc3cccnc3)c(C(=O)N3CCOCC3)nc12 (stereo not given) | -2.58% (inactive) |
| OCC[C@H]1C[C@H](O)[C@@H](O)[C@]2(CCCCO2)O1 | -1.38% (inactive) |
| NS(=O)(=O)c1ccc(CNC(=O)c2cnccn2)cc1 | 7.99% (inactive) |
| NNC(=O)c1cccc(COCC(F)(F)C(F)F)c1 | 8.15% (inactive) |
| CC1Cc2ccccc2N1CC(=O)Nc1ccc(S(N)(=O)=O)cc1 (stereo not given) | -6.22% (inactive) |
| Cc1onc(-c2c(Cl)cccc2Cl)c1C(=O)NNC(=O)c1c(-c2c(Cl)cccc2Cl)noc1C | 9.44% (inactive) |
| COc1ccc(OC)c(NC(=O)N[C@H](Cc2ccccc2)C(=O)NN)c1 | 19% (inactive) |
| CCOC(=O)CN(C(=O)COc1nc(C)cc(C)c1C#N)c1ccc(Cl)cc1 | 1.01% (inactive) |
| Cc1cc(N2CCN(c3ccccc3)CC2)nc(N2CCOCC2)n1 | 26.8% (inactive) |
| N#CC1=C(N)Oc2c(ccc3cccnc23)C1c1ccncc1 (stereo not given) | 12.7% (inactive) |
| CN1CCc2nc(SC(C(=O)O)c3ccccc3)c(C#N)c(-c3cccs3)c2C1 (stereo not given) | -22.2% (inactive) |

| Compound | inhibition |
| --- | --- |
| O=[N+]([O-])c1cc([N+](=O)[O-])c2cccnc2c1O | 5.92% (inactive) |
| CCNc1nc(NCC)nc(N/N=C/c2ccc(O)c(OC)c2)n1 | 5.6% (inactive) |
| CC(C)c1cc(CN2CCOCC2)cc(C(C)C)c1O | -12.3% (inactive) |
| Cc1ccc(Nc2c3c(nc4ccccc24)CCC3)cc1 | 16.7% (inactive) |
| Cc1cc(=O)oc2c(C(=O)c3ccccc3)c(OCC(N)=O)ccc12 | -5.93% (inactive) |
| COc1ccc(CCn2ccc(O)c(Cc3ccc(Cl)cc3Cl)c2=O)cc1OC | 43.6% (active) |
| Cn1cnc(S(=O)(=O)Nc2ccc3c(c2)OCCO3)c1 | 10.8% (inactive) |
| CCn1c(CN2C(=O)CSc3ccccc32)n[nH]c1=S | 3.47% (inactive) |
| CC(C)CCN1NC2(CCC(C)CC2)NC1=S (stereo not given) | 7.9% (inactive) |
| O=C(CCc1ccccc1)NNc1ccc(F)cc1 | 4.26% (inactive) |
| Nc1c(N(CCO)C(=O)C2CCCCC2)c(=O)[nH]c(=O)n1Cc1ccccc1 | -7.08% (inactive) |
| Cc1cc(=O)oc2cc(OCC(=O)Nc3nnc(C4CC4)s3)ccc12 | 27.8% (inactive) |
| CC(=O)NCc1ccc(S(=O)(=O)NC2CCN(Cc3ccccc3)CC2)cc1 | -43.1% (inactive) |
| CCOC(=O)c1c(N)sc2c1CCCC2=O | 10.5% (inactive) |
| COc1cccc(CC(=O)Nc2ccc(-c3csc(C)n3)cc2)c1 | 6% (inactive) |
| CCNC(=S)N1CCN(CCN=CC2=C(O)CC(C)(C)CC2=O)CC1 | 16.2% (inactive) |
| CC1CN(c2nc(Nc3ccccc3)nc(N)c2[N+](=O)[O-])CC(C)O1 (stereo not given) | -23.5% (inactive) |
| COc1ccccc1N1CCN(C(=O)CSc2ncnc3c2cnn3-c2ccc(C)c(C)c2)CC1 | -12.6% (inactive) |
| O=S(=O)(Nc1ccc(Cl)cn1)c1cnc(Cl)c(Br)c1 | 12% (inactive) |
| O=c1cc(CCl)nc2scc(-c3ccccc3)n12 | -3.51% (inactive) |
| O=S(=O)(c1ccccc1)N1CN(Cc2ccc(F)cc2)c2nc3ccccc3nc21 | 7.4% (inactive) |
| Cc1nc2nc(SCC(=O)c3ccccc3)[nH]c2cc1Br | -17.9% (inactive) |
| Cc1cc(-c2nc(C)c(-c3nnc(SCC(=O)Nc4ccccc4)n3C)s2)no1 | -5% (inactive) |
